Screens (PubChem BioAssay)
Apaf-1 act = activators of human Apaf-1 apoptosome, primary screen, biochemical, DEVD-Rh110 fluorescence, uHTS; 0.31% of 330,000 active; Apaf-1 apoptosome caspase-3 activation; hits give low values; activity change, negative = activation, % at 20 µM; AID 489031, 2010;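 active = activity change at or below -40% at 20 µM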
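Schedule: 30 min preincubation, 50 min reaction, room temperature / System: biochemical Apaf-1 apoptosome reconstitution / Medium: 20 mM HEPES pH 7.5 with CHAPS, BSA / Evaluation: Caspase-3 cleavage activity downstream of Apaf-1 activation / Detection: Caspase-3-released Rh110 fluorescence, 540 nm emission, 480 nm excitation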
Rh110 act interf = Rh110 fluorescence interference by putative Apaf-1 activators, confirmation, artefact control for Apaf-1 activator project, biochemical, 20 µM. shares compounds with Apaf-1 act. quenched caspase reaction, Ex480/Em540. fluorescence interference (activity change), % at 20 µM, hits read low. 980 tested, under 10 active. AID 504616, 2011;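 active = mean activity change at or below -40% when tested at 20 µM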
Apaf-1 act conf = Apaf-1 activators, single-dose retest, confirmation, biochemical, fluorescence, DEVD-Rh110, 20 µM; shares compounds with Apaf-1 act; reconstituted apoptosome caspase-3 activity; hits give low values; activity change, negative = activation, % at 20 µM; 5% of 980 active;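 active = mean activity change at or below -40%, meaning activation of 40% or more, at 20 µM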
Apaf1 act interf = fluorescence interference of Apaf-1 activator hits, dose response, artefact control for Apaf-1 activator project. shares compounds with Apaf-1 act. fluorescence interference counterscreen, Apaf-1 activator assay. EC50, µM. 55 tested, under 10 active. AID 588592, 2011; call rule not given here
Large screens that a line does not name were inactive (follow-up assays come after a bar, where shown). Not all results are given here.

Cc1ccc(S(=O)(=O)/N=C2\C=C(Nc3cccc(C(=O)O)c3)C(=O)c3ccccc32)c(C)c1	none | Apaf1 act interf inactive
O=c1[nH]c(Nc2ccccc2)cc2ccccc12	none
CN(Cc1cnc2nc(N)nc(N)c2n1)c1ccc(C(=O)N[C@@H](CCC(=O)O)C(=O)O)cc1	none
O=C(/C=C/c1ccc(-c2ccccc2[N+](=O)[O-])o1)c1ccco1	none
O=C(/C=C/c1ccc(O)c(O)c1)O[C@@H]1C[C@](O)(C(=O)O)C[C@@H](O)[C@H]1O	none
[O-][n+]1cccc2c(Br)cc(Br)c(O)c21	none
CCc1ccc(S(=O)(=O)Nc2cc(SCC(=O)O)c(O)c3ccccc23)cc1	none
CCS(=O)(=O)c1nc(S(=O)(=O)c2ccc(Cl)cc2)c(N2CCc3ccccc3C2)s1	Apaf-1 act -406 | Rh110 act interf inactive | Apaf-1 act conf inactive
CCCNC(=O)c1ccc(SC)cc1OC	Apaf-1 act -173.5 | Rh110 act interf inactive | Apaf-1 act conf inactive
C=C(C)Cc1c(C)c(C#N)c2[nH]c3ccccc3n2c1=O	none
O=C1C(NS(=O)(=O)c2cccs2)=C(N2CCN(Cc3ccccc3)CC2)C(=O)c2ccccc21	none
CSc1ccc2c(c1)C(N1CCN(C)CC1)Cc1ccccc1S2 (stereo unspecified)	none
NC(=O)C1CCN(C(=O)COc2cccc3ccccc23)CC1	Apaf-1 act -195 | Rh110 act interf inactive | Apaf-1 act conf inactive
COc1ccc(S(=O)(=O)Nc2cccc3c2O[C@H](CN(C)Cc2ccccc2)[C@@H](C)CN([C@H](C)CO)C3=O)cc1	none
Cc1ccc(F)cc1NC(=S)NCCc1ccccc1	Apaf-1 act -523.1 | Rh110 act interf inactive | Apaf-1 act conf inactive
Cc1ccc(-c2nn3c(C)nnc3c3ccccc23)cc1S(=O)(=O)NCc1ccccc1	none
Cc1cccc2cc(C(c3nnnn3CC3CCCO3)N3CCc4ccccc4C3)c(=O)[nH]c12 (stereo unspecified)	none
Fc1ccc(NC(=S)Nc2cccc3cnccc23)cc1	none
CC1(OC(=O)C2CCCC2)C(=O)C=C2C=C(c3ccsc3)N(CCCCO)C=C2C1=O (stereo unspecified)	none
O=C1c2ccccc2N[C@@H]2C=CC[C@@H]2N1O	Apaf-1 act -56 | Rh110 act interf inactive | Apaf-1 act conf inactive
O=C1C(Cl)=C(NCCN2CCCCC2)C(=O)c2ccccc21	none
CCN(Cc1ccccc1)S(=O)(=O)c1ccc(C(=O)N(CCCN(C)C)c2nc3cc(C)cc(C)c3s2)cc1	none
COc1cccc(C(c2c(C)[nH]n(-c3ccccc3)c2=O)c2c(C)[nH]n(-c3ccccc3)c2=O)c1O	none
Cc1ccc2c(c1)c1cccc3c1n2CCN3CCC(N)=O	none
COc1ccc2cc1Oc1ccc(cc1)C[C@H]1c3c(cc(OC)c4c3Oc3c(ccc5c3[C@H](C2)N(C)CC5)O4)CCN1C	none
Cc1noc(NS(=O)(=O)c2ccc(N/C=C\C(=O)c3ccc(F)cc3)cc2)c1C	Apaf-1 act -111 | Rh110 act interf inactive | Apaf-1 act conf inactive
Cc1[nH]c2ccc(CNS(=O)(=O)c3ccc(S(=O)(=O)N4CCOCC4)cc3)cc2c1C	Apaf-1 act -48 | Rh110 act interf inactive | Apaf-1 act conf inactive
CN(C)/C=C/C(=O)c1ccc(S(=O)(=O)c2ccccc2)cc1	Apaf-1 act -61.3 | Rh110 act interf inactive | Apaf-1 act conf inactive
CC(C)(C)NC(=O)[C@@H]1C[C@@H]2CCCC[C@@H]2CN1C[C@@H](O)[C@H](Cc1ccccc1)NC(=O)[C@H](CC(N)=O)NC(=O)c1ccc2ccccc2n1	none
COc1ccccc1N(/N=C1\Sc2ccccc2C1=O)C(C)=O	none
C=CCN1C(=O)C2(OCCCO2)c2ccccc21	Apaf-1 act -42.1 | Rh110 act interf inactive | Apaf-1 act conf inactive
CCc1nnc(NC(=O)c2ccc(S(=O)(=O)N3CCCCC3)cc2)s1	none
CCCCc1nc(N2CCN(C(=O)c3ccco3)CC2)c(C#N)c2c1CCCC2	none
Cc1ccc(S(=O)(=O)N(C)C)cc1NC(=S)Nc1cccc2ccccc12	none
CCCCc1nn2c(N)c(/C=C3\C=Nc4ccccc43)c(=O)nc2s1	Apaf-1 act -459 | Rh110 act interf inactive | Apaf-1 act conf inactive
COc1ccc(NC(=O)Nc2ccc(O)c3ccccc23)cc1	none
CC(=O)Nc1ccc(S(=O)(=O)NCc2ccc3c(c2)cc(C)n3C)cc1	none
Cc1ccc2cc(C(c3nnnn3CC3CCCO3)N3CCc4ccccc4C3)c(=O)[nH]c2c1 (stereo unspecified)	none
CN(C)Cc1c(C(=O)N/N=C/c2cccc(OCc3c(F)cccc3Cl)c2)nnn1-c1nonc1N	Apaf-1 act -95.7 | Rh110 act interf inactive | Apaf-1 act conf inactive
Cc1ccc(N2C(=O)[C@@H]3[C@H](C2=O)C2c4ccccc4C=CN2[C@@H]3C(=O)c2ccco2)c(C)c1 (stereo partly specified)	none
Nc1c(N2CCCC2)cc(Cl)c2nonc12	none
CN1CCN(CCCN2c3ccccc3Sc3ccc(Cl)cc32)CC1	none
C#CCOCCOCCOCCNc1nc(N2CCN(C(=O)CCCCCCCCCCNC(=O)[C@H]([C@@H](C)CC)n3cc(CCCCCN)nn3)CC2)nc(N2CCN(C(=O)CCCCCCCCCCNC(=O)[C@H]([C@@H](C)CC)n3cc(CCCCN=C(N)N)nn3)CC2)n1	none
Cc1cnc(C(=O)NC2CC(C)(C)Cc3c2cnn3-c2ccccc2)cn1 (stereo unspecified)	Apaf-1 act -85 | Rh110 act interf inactive | Apaf-1 act conf inactive
CC(C)Oc1cccc(C(=O)Nc2ncn[nH]2)c1	Apaf-1 act -48 | Rh110 act interf inactive | Apaf-1 act conf inactive
COc1cc(OC)c(OC)cc1/C=N/N(C)c1ccccc1	Apaf-1 act -78 | Rh110 act interf inactive | Apaf-1 act conf inactive
COc1ccc(CCNC(=O)CSc2nnc(-c3ccco3)c(-c3ccco3)n2)cc1OC	none
CCCCCCCCCCCCOC(=O)C[N+](C)(C)C	none
COc1cc(/C=C2\SC(=O)N(c3cccc(Cl)c3)C2=O)cc([N+](=O)[O-])c1O	Apaf-1 act -142 | Rh110 act interf inactive | Apaf-1 act conf -132 | Apaf1 act interf inactive
CCc1ccc(S(=O)(=O)/N=C2\C=CC(=O)c3ccccc32)cc1	none
Cc1cccc(NC(=S)NCc2ccc3c(c2)cc(C)n3C)c1C	none
COc1ccc2[nH]c3c(=O)n(/N=C/c4ccc(OC)c(CN5CCCC5)c4)c(C)nc3c2c1	none
CCN(CC)CCOC(=O)c1ccc(NC(=O)CCCN2C(=O)/C(=C\c3cccs3)SC2=S)cc1	none
CN1CCN(C2=C(NS(=O)(=O)c3ccccc3)C(=O)c3ccccc3C2=O)CC1	none
